Data: ChEMBL document CHEMBL1150626, “Interiotherins C and D, two new lignans from Kadsura interior and antitumor-promoting effects of related neolignans on Epstein-Barr virus activation” (J Nat Prod, 2002)

Assays:
Type in all cases: cell-based
Raji [1] = assay: Inhibition of TPA-induced EBV-early antigen activation in human Raji cells assessed as EA activation at 1000 mol ratio relative to TPA; set-up: scale not given: the % may be the effect or the level left; details: human gammaherpesvirus 4
Raji [2] = assay: Inhibition of TPA-induced EBV-early antigen activation in human Raji cells assessed as EA activation at 500 mol ratio relative to TPA; set-up: scale not given: the % may be the effect or the level left; details: human gammaherpesvirus 4
Raji [3] = assay: Inhibition of TPA-induced EBV-early antigen activation in human Raji cells assessed as EA activation at 100 mol ratio relative to TPA; set-up: scale not given: the % may be the effect or the level left; details: human gammaherpesvirus 4
Raji [4] = assay: Inhibition of TPA-induced EBV-early antigen activation in human Raji cells assessed as EA activation at 10 mol ratio relative to TPA; set-up: scale not given: the % may be the effect or the level left; details: human gammaherpesvirus 4
Raji [5] = assay: Cytotoxicity against human Raji cells at 1000 mol ratio by trypan blue staining method
Summary of the method: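 Viability was assessed by trypan blue staining in Raji cells treated as in the EBV-EA assay: 48 h at 37 °C with n-butyric acid 4 mM, TPA and test compound in DMSO. Results are expressed as percent viable cells.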

## C/C=C(/C)C(=O)O[C@H]1c2cc3c(c(OC)c2-c2c(cc4c(c2OC)OCO4)C[C@H](C)[C@]1(C)O)OCO3 [INTERIOTHERIN B]
Raji [1]
  Activity: 11.6%
Raji [2]
  Activity: 57.2%
Raji [3]
  Activity: 80.3%
Raji [4]
  Activity: 100%
Raji [5]
  Activity: 60%

## C/C=C(/C)C(=O)O[C@H]1c2cc3c(c4c2[C@@]2(CO4)C(=O)C(OC)=C(OC)C=C2C[C@@H](C)[C@H]1C)OCO3 [HETEROCLITIN D]
Raji [1]
  Activity: 9.4%
Raji [2]
  Activity: 54.7%
Raji [3]
  Activity: 76.2%
Raji [4]
  Activity: 100%
Raji [5]
  Activity: 70%

## COc1cc2c(c(OC)c1OC)-c1c(cc3c(c1OC)OCO3)[C@H](OC(=O)c1ccccc1)[C@@](C)(O)[C@@H](C)C2 [GOMISIN G]
Raji [1]
  Activity: 18.9%
Raji [2]
  Activity: 59.2%
Raji [3]
  Activity: 81.4%
Raji [4]
  Activity: 100%
Raji [5]
  Activity: 60%

## C/C=C(/C)C(=O)O[C@H]1c2cc3c(c4c2[C@]2(CO4)C(=CC(=O)C(OC)=C2OC)C[C@@H](C)[C@H]1C)OCO3 [INTERIORIN]
Raji [1]
  Activity: 13.5%
Raji [2]
  Activity: 52%
Raji [3]
  Activity: 77.4%
Raji [4]
  Activity: 100%
Raji [5]
  Activity: 60%

## COc1cc2c(c(OC)c1OC)-c1c(cc3c(c1OC)OCO3)[C@H](OC(C)=O)[C@H](C)[C@H](C)C2 [KADSURIN]
Raji [1]
  Activity: 15%
Raji [2]
  Activity: 58.3%
Raji [3]
  Activity: 79.9%
Raji [4]
  Activity: 100%
Raji [5]
  Activity: 60%

## C/C=C(/C)C(=O)O[C@H]1c2cc3c(c(OC)c2-c2c(cc4c(c2OC)OCO4)C[C@H](C)[C@@H]1C)OCO3 [ANGELOYLGOMISIN R]
Raji [1]
  Activity: 10.6%
Raji [2]
  Activity: 55.6%
Raji [3]
  Activity: 79%
Raji [4]
  Activity: 100%
Raji [5]
  Activity: 60%

## C/C=C(/C)C(=O)O[C@H]1c2cc3c(c4c2C(C(=O)C(=O)OC)(CO4)/C(=C/C(=O)OC)C[C@@H](C)[C@H]1C)OCO3 (stereo not given in full) [HETEROCLITIN F]
Raji [1]
  Activity: 16.5%
Raji [2]
  Activity: 58.9%
Raji [3]
  Activity: 82.4%
Raji [4]
  Activity: 100%
Raji [5]
  Activity: 60%

## C/C=C(/C)C(=O)O[C@H]1c2cc(OC)c(OC)c(OC)c2-c2c(cc3c(c2OC)OCO3)[C@H](OC(C)=O)[C@H](C)[C@@H]1C [INTERIOTHERIN C]
Raji [1]
  Activity: 16%
Raji [2]
  Activity: 59%
Raji [3]
  Activity: 78.9%
Raji [4]
  Activity: 100%
Raji [5]
  Activity: 60%

## C/C=C(/C)C(=O)O[C@H]1c2cc3c(c4c2[C@@]2(CO4)C(=O)C(=O)C(OC)=C/C2=C/[C@@H](C)[C@H]1C)OCO3 [INTERIOTHERIN D]
Raji [1]
  Activity: 11.5%
Raji [2]
  Activity: 55.8%
Raji [3]
  Activity: 75%
Raji [4]
  Activity: 94.8%
Raji [5]
  Activity: 60%

## COc1cc2c(c(OC)c1OC)-c1c(cc3c(c1OC)OCO3)C[C@H](C)[C@](C)(O)[C@H]2OC(=O)c1ccccc1 [GOMISIN C]
Raji [1]
  Activity: 19.7%
Raji [2]
  Activity: 60.2%
Raji [3]
  Activity: 87.4%
Raji [4]
  Activity: 100%
Raji [5]
  Activity: 60%

## COc1cc2c(c(OC)c1OC)-c1c(cc3c(c1OC)OCO3)C[C@H](C)[C@](C)(O)C2
Raji [1]
  Activity: 7.1%
Raji [2]
  Activity: 52.5%
Raji [3]
  Activity: 78.3%
Raji [4]
  Activity: 96.6%

## COc1c2c(cc3c1-c1c(cc4c(c1OC)OCO4)[C@H](OC(=O)c1ccccc1)[C@@H](C)[C@@H](C)C3)OCO2 [INTERIOTHERIN A]
Raji [1]
  Activity: 18.3%
Raji [2]
  Activity: 60.1%
Raji [3]
  Activity: 85.7%
Raji [4]
  Activity: 100%
Raji [5]
  Activity: 60%

## COc1cc2c(c(OC)c1OC)-c1c(cc3c(c1OC)OCO3)C[C@H](C)[C@@](C)(O)C2 [GOMISIN A]
Raji [5]
  Activity: 70%

## COc1c2c(cc3c1-c1c(cc4c(c1OC)OCO4)C[C@H](C)[C@H](C)C3)OCO2 [SCHISANDRIN C]
Raji [1]
  Activity: 2.6%
Raji [2]
  Activity: 50.7%
Raji [3]
  Activity: 73.6%
Raji [4]
  Activity: 92.1%
Raji [5]
  Activity: 70%

## COc1cc2c(c(OC)c1OC)-c1c(cc3c(c1OC)OCO3)[C@@H]1O[C@H]2[C@@H](C)[C@H]1C [NEOKADSURANIN]
Raji [1]
  Activity: 4.7%
Raji [2]
  Activity: 51.6%
Raji [3]
  Activity: 72.9%
Raji [4]
  Activity: 92.6%
Raji [5]
  Activity: 70%
